Ecoli rRNA inh: reduced GFP signal of wild-type E. coli, primary screen, bacterial rRNA inhibitor project, GFP/RFP fluorescence, OD600, single point; E. coli WT GFP vs humanized-ribosome RFP mutants, 24 h; active compounds read low; DMSO median 0, no signal -100; AID 720706, 2013; 1.6% of 350,000 active; GFP signal change (wild-type ribosome), % (no concentration beside the values);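 active = significant combined selectivity score with lowered wild-type GFP, culture density cut under 30%, mutant RFP and density less affected; inactive = any of these conditions unmet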
E-sel inducer: E-selectin induction in HUVECs, primary screen, imaging, HUVEC, immunofluorescence imaging, single point. P16581. normalized: neutral wells 0, TNF-alpha wells 100. activation, % at 7.58 µM. 0.37% of 260,000 active. AID 686992, 2013;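 active = mean E-selectin-positive cell signal at least 10% of the positive control, reached in at least 60% of replicates, without over 20% cell loss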
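Assay system: HUVEC primary endothelial cells. Input: 3,000 HUVEC seeded per well. Doses: one compound dose added by pin transfer. Read-out basis: % PE-positive cells. Benchmarks: TNF-alpha high, DMSO low. Detection: immunofluorescence imaging. Buffer or medium: EGM-2, gelatin.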
Cneo AK release: Cryptococcus neoformans cell lysis inducers, primary screen, AK release luminescence, single concentration; C. neoformans lysis, adenylate kinase release luminescence, 4 h; normalised: neutral wells 0, clomiphene wells 100; lysis activity, % at 15 µM; 0.2% of 360,000 active; AID 651654, 2012;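 active = mean lysis activity across replicates of at least 80%, whatever share of replicates individually reach that level; inactive = mean lysis activity below 80%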
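Material – Cryptococcus neoformans yeast cells · Quantity – 5 × 10^6 yeast cells/mL · Buffer or medium – YPD medium · Compound – single dose · Timing – 4 h static compound exposure, 37 °C, read 1 h post-reagent · Signal – adenylate kinase release luminescence · Read-out basis – lysis from increased AK signal · Benchmarks – Clomiphene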
DENV2 CPE rescue: inhibitors of DENV2 cytopathic effect, primary screen, cell-based, plate reader, single concentration; DENV2-infected cells, cytopathic effect rescue; CPE inhibition, % at 9.99 µM; 1.7% of 350,000 active; in the data active = CPE inhibition above about 20%, passing the limit was not always enough; tested in BHK-21 cells;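 note: 0% = median of neutral control wells and 100% = median of positive control wells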
miR-122 sensor: miR-122 Renilla sensor signal increase in Huh7, primary screen, miR-122 inhibitor project, cell-based, single point, plate reader; 0.3% of 340,000 active; Huh7 miR-122 Renilla luciferase sensor, 48 h; neutral wells = 0, positive control = 100; activation (reporter increase), % at 12.5 µM; AID 602342, 2012;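 active = mean replicate activation score at least 90 and every replicate individually at or above 90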;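 note: higher luciferase means less miR-122 activity so hits act as miR-122 inhibitors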
* hit, by the source's call; [ ] = dose if it differs, or a comment. This is a sample that favours compounds with a hit; in the whole collection about 3.1% have one here.

For CCC(=O)Nc1ccc2c(c1)OC[C@H](C)N(CCC(F)(F)F)C[C@H](C)[C@@H](OC)CN(C)C2=O the results were Ecoli rRNA inh -2, E-sel inducer 0 and DENV2 CPE rescue 10.
Screening COc1cccc(S(=O)(=O)N2CC[C@H]3[C@H](CO)Nc4ccc(C#Cc5ccccc5)cc4[C@H]32)c1 returned Ecoli rRNA inh 2, E-sel inducer 1, Cneo AK release -7, DENV2 CPE rescue 31* and miR-122 sensor -4[16.7 µM].
`C[C@@H]1CCCCO[C@H](CN(C)C)[C@H](C)CN([C@H](C)CO)C(=O)c2cc(NC(=O)CCCN(C)C)ccc2O1` gave Ecoli rRNA inh 2, E-sel inducer 0 and miR-122 sensor 5[16.7 µM].
`O=C(NCc1ccccn1)c1ccc(Cl)c(S(=O)(=O)Nc2ccccc2C(=O)NCc2ccccn2)c1` gave Ecoli rRNA inh -5, E-sel inducer -2, Cneo AK release 0, DENV2 CPE rescue 2 and miR-122 sensor 31.
`COc1cccc(C#Cc2ccc([C@H]3[C@@H](CO)N4C(=O)CN(C(C)=O)C[C@@H]34)cc2)c1` gave Ecoli rRNA inh 0, E-sel inducer 1 and DENV2 CPE rescue -5.
Screening COc1ccc(C(=O)C2CCCN(C/C=C/c3ccccc3OC)C2)c(OC)c1 (stereo not drawn) returned Ecoli rRNA inh -11 and DENV2 CPE rescue 1.
`O=C(O)CC1(CC(=O)Nc2ccc(F)c(Cl)c2)CCCCC1` gave Ecoli rRNA inh -23*, E-sel inducer 8, Cneo AK release 1, DENV2 CPE rescue 4 and miR-122 sensor 6.
`COc1ccc2[nH]cc(CCNC(=O)Nc3ccccc3)c2c1` gave Ecoli rRNA inh -8, Cneo AK release -3, DENV2 CPE rescue 5 and miR-122 sensor 0.
`O=C(CSCc1c(Cl)cccc1Cl)Nc1cccnc1` gave Ecoli rRNA inh -24*, E-sel inducer 2, Cneo AK release -2, DENV2 CPE rescue 10 and miR-122 sensor -6.
`COc1ccccc1NC(=O)N(C)C[C@H]1Oc2ncc(C#CCC(C)C)cc2C(=O)N([C@H](C)CO)C[C@H]1C` gave Ecoli rRNA inh -2, E-sel inducer 0, Cneo AK release 1, DENV2 CPE rescue -4 and miR-122 sensor -1[16.7 µM].
Cc1ccc(SCc2cn3c(C)csc3n2)cc1 was read as Ecoli rRNA inh -51*, Cneo AK release -5, DENV2 CPE rescue 2 and miR-122 sensor -2.
`O=C(Nc1ccccc1F)N1CC(=O)N2[C@H](CO)[C@H](c3ccc(-c4ccccc4)cc3)[C@@H]2C1` gave Ecoli rRNA inh -2, E-sel inducer 0 and DENV2 CPE rescue -1.
CCC(=O)Nc1ccc2c(c1)OC[C@H](C)N(C(=O)Cc1ccccn1)C[C@H](C)[C@@H](OC)CN(C)C2=O was read as Ecoli rRNA inh 1, E-sel inducer 0, Cneo AK release -3, DENV2 CPE rescue -2 and miR-122 sensor 3[16.7 µM].
COCC#Cc1cnc2c(c1)C(=O)N([C@@H](C)CO)C[C@@H](C)[C@@H](CN(C)C(=O)Nc1cc(F)ccc1F)O2 was read as Ecoli rRNA inh 10, E-sel inducer 0 and miR-122 sensor 9[16.7 µM].
For O=C(C/C=N\OCc1ccc([N+](=O)[O-])cc1)Nc1ccc(Cl)cc1 the results were Ecoli rRNA inh -40* and DENV2 CPE rescue 8.
Cc1cc(C(=O)Nc2cccc3c2O[C@@H](CN(C)Cc2ccccc2)[C@H](C)CN([C@@H](C)CO)C3=O)n(C)n1 was read as Ecoli rRNA inh -3, E-sel inducer 0, Cneo AK release -2, DENV2 CPE rescue -5 and miR-122 sensor -8[16.7 µM].
O=C(Nc1ccc(Cl)c(Cl)c1)Nc1nccs1 was read as Ecoli rRNA inh -26*, E-sel inducer 0, Cneo AK release -2, DENV2 CPE rescue 6 and miR-122 sensor 22.
For Nc1ccccc1SC(CC(=O)c1ccccc1)c1ccc([N+](=O)[O-])cc1 (stereo not drawn) the results were Ecoli rRNA inh -20*, E-sel inducer 0, Cneo AK release -2, DENV2 CPE rescue -1 and miR-122 sensor 5.

Screening results as filed in PubChem.
